Test results as given in ChEMBL document CHEMBL4616673 (J Med Chem, 2020).
pIC50: −log10 of the molar value. In brackets after ≈: the same amount, converted by molar mass. Activity calls are given as the source filed them. The rule behind the calls is not given here.

Columns and labels:
[1] = system: Raji; test: Induction of ROS generation in human Raji cells assessed as increase in ROS level measured after 24 hrs by DHE dye based fluorescence microplate reader assay; format: functional, cell-based
How it was run: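 Raji cells treated 24 h, harvested, stained with 10 μM DHE in pre-warmed PBS for 15 min in the dark. Fluorescence read on a plate reader at ex 510/em 600 nm. Mean ± SD.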

[2] = system: Raji; test: Induction of apoptosis in human Raji cells assessed as live cells at 0.5 uM measured after 48 hrs by Annexin V-FITC staining based flow cytometry (reference value: 96.46 to 96.71 %); format: functional
[3] = system: Raji; test: Induction of apoptosis in human Raji cells assessed as live cells at 0.25 uM measured after 48 hrs by Annexin V-FITC staining based flow cytometry (reference value: 96.46 to 96.71 %); format: functional
[4] = system: Raji; test: Induction of apoptosis in human Raji cells assessed as necrotic cells at 0.25 uM measured after 48 hrs by Annexin V-FITC staining based flow cytometry (reference value: 0.12 to 0.15 %); format: functional
[5] = system: Raji; test: Induction of apoptosis in human Raji cells assessed as early apoptotic cells at 1 uM measured after 48 hrs by Annexin V-FITC staining based flow cytometry (reference value: 2.12 to 2.15 %); format: functional
[6] = system: Raji; test: Induction of apoptosis in human Raji cells assessed as early apoptotic cells at 0.5 uM measured after 48 hrs by Annexin V-FITC staining based flow cytometry (reference value: 2.12 to 2.15 %); format: functional
[7] = system: A549; test: Antiproliferative activity against human A549 cells assessed as reduction in cell viability measured after 48 hrs by MTT assay; format: functional, cell-based
[8] = system: MCF7; test: Antiproliferative activity against human MCF7 cells assessed as reduction in cell viability measured after 48 hrs by MTT assay; format: functional, cell-based
[9] = system: HCT-116; test: Antiproliferative activity against human HCT116 cells assessed as reduction in cell viability measured after 48 hrs by MTT assay; format: functional, cell-based
[10] = system: HeLa; test: Antiproliferative activity against human HeLa cells assessed as reduction in cell viability measured after 48 hrs by MTT assay; format: functional, cell-based
[11] = system: Raji; test: Induction of apoptosis in human Raji cells assessed as necrotic cells at 0.5 uM measured after 48 hrs by Annexin V-FITC staining based flow cytometry (reference value: 0.12 to 0.15 %); format: functional
[12] = system: Raji; test: Cell cycle arrest in human Raji cells assessed as accumulation at S phase at 0.5 uM measured after 24 hrs by propidium iodide/RNase staining based flow cytometry (reference value: 52%); format: functional
[13] = system: Raji; test: Induction of mitochondrial membrane potential loss in human Raji cells measured after 48 hrs by TMRM staining based fluorescence assay; format: functional, cell-based
How it was run: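 Raji cells treated 48 h (CCCP as positive control), washed in PBS. Incubated with TMRM at 100 nM final for 15 min at 37 °C, fluorescence read at ex 510/em 580 nm. Mean ± SD.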

[14] = system: Raji; test: Induction of apoptosis in human Raji cells assessed as necrotic cells at 1 uM measured after 48 hrs by Annexin V-FITC staining based flow cytometry (reference value: 0.12 to 0.15 %); format: functional
[15] = system: A-375; test: Antiproliferative activity against human A375 cells assessed as reduction in cell viability measured after 48 hrs by MTT assay; format: functional, cell-based
[16] = system: NAMALVA; test: Antiproliferative activity against human NAMALWA cells assessed as reduction in cell viability measured after 48 hrs by MTT assay; format: functional, cell-based
[17] = system: K562; test: Antiproliferative activity against human K562 cells assessed as reduction in cell viability measured after 48 hrs by MTT assay; format: functional, cell-based
[18] = system: Raji; test: Antiproliferative activity against human Raji cells assessed as reduction in cell viability measured after 48 hrs by MTT assay; format: functional, cell-based
[19] = Solubility of the compound in PBS; format: physicochemical
[20] = system: Raji; test: Induction of apoptosis in human Raji cells assessed as early apoptotic cells at 0.25 uM measured after 48 hrs by Annexin V-FITC staining based flow cytometry (reference value: 2.12 to 2.15 %); format: functional
[21] = system: Raji; test: Antiproliferative activity against human Raji cells assessed as inhibition of cell proliferation at 0.156 to 1.250 uM measured after 48 hrs in presence of uridine by MTT assay; format: functional, cell-based
How it was run: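 Raji cells (ATCC; 10% FBS medium, 37 °C, 5% CO2) seeded at 2-10 × 10^3 cells/well, grown 24 h, then exposed to compound with or without uridine (500 μM) for 48 h. MTT added for 2-4 h; formazan dissolved in 20% acidified SDS overnight; absorbance read at 570 nm. Mean ± SD.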

[22] = system: Raji; test: Induction of apoptosis in human Raji cells assessed as live cells at 1 uM measured after 48 hrs by Annexin V-FITC staining based flow cytometry (reference value: 96.46 to 96.71 %); format: functional
[23] = target: Dihydroorotate dehydrogenase (quinone), mitochondrial (Homo sapiens, UniProt Q02127); test: Inhibition of human DHODH using dihydroorotate as substrate and CoQ10 as co-substrate preincubated for 30 mins followed by substrate addition by DCIP coupled microplate reader assay
Chain of Dihydroorotate dehydrogenase (quinone), mitochondrial (Q02127 whole entry): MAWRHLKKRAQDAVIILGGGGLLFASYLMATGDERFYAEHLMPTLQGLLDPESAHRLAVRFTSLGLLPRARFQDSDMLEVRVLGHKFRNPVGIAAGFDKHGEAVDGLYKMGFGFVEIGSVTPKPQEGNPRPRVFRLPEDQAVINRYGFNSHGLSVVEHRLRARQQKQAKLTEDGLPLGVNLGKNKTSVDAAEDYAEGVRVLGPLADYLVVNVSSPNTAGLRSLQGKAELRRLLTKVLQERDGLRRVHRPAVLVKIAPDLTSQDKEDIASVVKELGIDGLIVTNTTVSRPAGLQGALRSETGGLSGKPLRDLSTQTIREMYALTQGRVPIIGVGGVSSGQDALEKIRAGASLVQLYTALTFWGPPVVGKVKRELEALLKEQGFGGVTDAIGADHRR

[24] = Toxicity in NOD-SCID nude mouse xenografted with human Raji cells assessed as body weight loss at 30 mg/kg/day, po administered 6 days a week for 3 weeks and measured every 3 days during compound dosing; format: organism-based; conditions: in vivo, 10 mg/kg, in the assay text read “10 mg/kg/day” for “30 mg/kg/day”
[25] = system: Raji; test: Antitumor activity against human Raji cells xenografted in NOD-SCID nude mouse assessed as tumor growth inhibition at 10 mg/kg/day, po administered 6 days a week for 3 weeks relative to control; format: functional
How it was run: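 Nude mice given 1 × 10^7 Raji cells s.c. in serum-free medium plus basement membrane matrix. Randomized at 100–200 mm3 tumour volume (n = 6 per group). Oral dosing 6 days/week for 3 weeks. Vehicles: 30 mg/kg/d in 5% NMP/95% PEG400, 10 mg/kg/d in 30% PEG300/70% saline. Volume = ab²/2 every 3 days. TGI from treated vs control volume change, initial to final day.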

[26] = Stability of the compound in pH 1 to 7.4 buffer assessed as decrease in compound concentration at 0.01 mg/ml measured up to 24 hrs by LC-MS analysis; format: physicochemical; conditions: read-out: Drug degradation
How it was run: (§1)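 Compound at 0.01 mg/mL final in buffer containing 10% acetonitrile at pH 1.0, 4.5, 6.6, 7.4 or 9.0. Held at 37 °C, sampled at 0, 2, 4, 6, 8, 10, 12 and 24 h. Remaining compound by LC-MS.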

[27] = Toxicity in NOD-SCID nude mouse xenografted with human Raji cells assessed as induction of liver damage at 10 mg/kg/day, po administered 6 days a week for 3 weeks and measured post last dose by H and E staining based light microscopic analysis; conditions: in vivo
[28] = Stability of the compound in pH 9 buffer assessed as decrease in compound concentration at 0.01 mg/ml measured up to 24 hrs by LC-MS analysis; format: physicochemical; conditions: read-out: Drug degradation; how it was run: as §1

With `COc1cccc(-c2c(F)cc(-n3nnc4c3C(=O)c3ccccc3C4=O)cc2F)c1` the Activity [1] was “Dose-dependent effect”, the Activity [2] was 91.11% and the Activity [3] was 91.81%. It also gave an Activity [4] of 0.5%, an Activity [5] of 4.24% and an Activity [6] of 3.43%. The pIC50 ([7]; Homo sapiens, A549, 48 h) was 5.65, the pIC50 ([8]; Homo sapiens, MCF7, 48 h) was under 5.00 and the pIC50 ([9]; Homo sapiens, HCT-116, 48 h) was 6.22. It also gave a pIC50 ([10]; Homo sapiens, HeLa, 48 h) of under 5.00, an Activity [11] of 0.36% and an Activity [12] of 77.98%. For the same compound, the Activity [13] was “Dose-dependent effect”, the Activity [14] was 0.39% and the pIC50 ([15]; Homo sapiens, A-375, 48 h) was 7.40. It also gave a pIC50 ([16]; Homo sapiens, NAMALVA, 48 h) of 5.98, a pIC50 ([17]; Homo sapiens, K562, 48 h) of 6.47 and a pIC50 ([18]; Homo sapiens, Raji, 48 h) of 6.32. For the same compound, the solubility [19] was 21.4 µg/mL (≈ 51.3 µM), the Activity [20] was 3.58% and the inhibition [21] was “inactive”. The Activity [22] was 90.1% and the pIC50 [23] was 8.05.

For `Cc1c(-c2ccc(-c3ccccc3F)cc2)nc2ccc(F)cc2c1C(=O)O` [BREQUINAR], the Activity [2] was 91.85%, the Activity [24] was “Toxic” and the Activity [3] was 93.68%. It also gave an Activity [4] of 0.27%, an Activity [5] of 2.48% and a TGI [25] of 74%. The degraded at 24 h, 0.01 mg/ml [26] was 6.3 to 12.1%, the Activity [6] was 3.56% and the pIC50 ([7]; a549) was 5.39. For the same compound, the pIC50 ([8]; mcf7) was under 5.00, the Activity [27] was “Toxic” and the pIC50 ([9]; hct-116) was 5.39. For the same compound, the pIC50 ([10]; hela) was under 5.00, the Activity [11] was 0.27% and the degraded at 24 h, 0.01 mg/ml [28] was 75.4%. The Activity [14] was 0.41%, the pIC50 ([15]; a-375) was 6.23 and the pIC50 ([16]; namalva) was under 5.00. It also gave a pIC50 ([17]; k562) of 6.27, a pIC50 ([18]; raji) of 5.64 and a solubility [19] of 75.2 µg/mL (≈ 200 µM). For the same compound, the Activity [20] was 2.42% and the Activity [22] was 92.06%.
